ChEMBL document CHEMBL1152458, “Voriconazole inhibits melanization in Cryptococcus neoformans” (2007)
Converted amounts (≈) assume the structure as drawn. The source made the active and inactive calls.

Columns and labels:
Cryptococcus neoformans [1] = assay: Antifungal activity against Cryptococcus neoformans ATCC 24067 after 72 hrs by NCCLS M27A method; type: functional; settings: ATCC 24067, 72 h
Cryptococcus neoformans [2] = assay: Inhibition of intact recombinant Cryptococcus neoformans ATCC 24067 laccase-mediated ABTS oxidation at 0.5 times MIC after 2 hrs
Summary of the method: (§1)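 Yeasts grown 72 h at 30°C in asparagine medium with glucose, then 36 h without glucose. Intact cells were used at 1 x 10^8/ml in PBS ± voriconazole. Alternatively, bead-beaten cytoplasmic extracts in 0.1 M Na2HPO4 with protease inhibitor were used. ABTS 1 mM final, 30°C for 2 h; cells removed and A420 read against a no-ABTS baseline. Rhus laccase (1 U/ml) served as positive control. Run twice.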

Cryptococcus neoformans [3] = assay: Increase in phagocytosis of Cryptococcus neoformans ATCC 24067 by mouse J774.16 cells at 0.25 to 0.5 times MIC; type: functional, organism-based
Summary of the method: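 Yeasts (5 x 10^4 in 25 ml minimal medium + 1 mM L-dopa, 0.25 or 0.5 MIC drug, 30°C, 150 rpm) sampled on days 3, 5 and 7. They were PBS-washed and added 1:1 to J774.16 macrophages with 10 µg/ml mAb 18B7 for 2 h at 37°C. Monolayers were washed, methanol-fixed and Giemsa-stained. Index is internalized yeasts per macrophage, from 3 wells × 3 fields (~100 macrophages each) at x400.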

Cryptococcus neoformans [4] = assay: Reduction in LAC1 gene expression in Cryptococcus neoformans ATCC 24067 at 0.25 to 0.5 times MIC after 7 days by qRT-PCR relative to control; type: functional; set-up: scale not given: the % may be the effect or the level left
Summary of the method: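 Cells grown 7 days at 30°C on foil-covered minimal-medium agar + 1 mM L-dopa ± drug (0.25 or 0.5 MIC). Total RNA was DNase-treated and reverse transcribed, then LAC1 was measured by real-time PCR (40 cycles, 55°C annealing) with melting curve. Expression was normalized to ACT1 using the threshold-cycle method.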

Cryptococcus neoformans [5] = assay: Inhibition of melanin formation in Cryptococcus neoformans ATCC 24067 at 0.5 times MIC coincubated with L-dopa for 7 days by dry-weight measurement; type: functional; set-up: scale not given: the % may be the effect or the level left
Summary of the method: (§2)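 5 x 10^4 yeasts grown in 50 ml minimal medium + 1 mM L-dopa ± drug (0.25 or 0.5 MIC) at 30°C, 150 rpm, for 7 days. Melanin "ghosts" were isolated by cell-wall lysing enzymes (10 mg/ml, overnight 30°C), proteinase K (1 mg/ml, SDS buffer pH 7.8, 37°C overnight) and boiling 6 M HCl for 1 h. They were then lyophilized and weighed.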

Cryptococcus neoformans [6] = assay: Antifungal activity against Cryptococcus neoformans ATCC 24067 assessed as effect on growth rate at 0.25 to 0.5 times MIC; type: functional, organism-based
Summary of the method: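 C. neoformans 24067 grown at 30°C in minimal medium with L-dopa, with drug at several sub-MIC levels up to 0.5 MIC. Inoculum was 5 x 10^4 cells in 50 ml per concentration, with growth followed over time.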

[7] = test system: Toxicodendron vernicifluum; assay: Inhibition of recombinant Rhus vernificera laccase-mediated ABTS oxidation measured as inhibition activity with respect to decrease in enzyme concentration from 1 to 0.001 U/mL at 1 ug/ml
Summary of the method: (§3)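 Commercial Rhus vernificera laccase incubated with voriconazole, varying concentrations of either enzyme or drug, in PBS. ABTS 1 mM final, 30°C for 2 h, with absorbance read at 420 nm.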

[8] = test system: Toxicodendron vernicifluum; assay: Inhibition of cytoplasmic extract of recombinant Rhus vernificera laccase-mediated ABTS oxidation at 0.5 times MIC after 2 hrs; summary of the method: as §1
[9] = test system: Toxicodendron vernicifluum; assay: Inhibition of Rhus vernificera recombinant laccase-mediated ABTS oxidation; summary of the method: as §3
Cryptococcus neoformans [10] = assay: Inhibition of melanin formation in Cryptococcus neoformans ATCC 24067 at 0.25 times MIC coincubated with L-dopa for 7 days by dry-weight measurement; type: functional; set-up: scale not given: the % may be the effect or the level left; summary of the method: as §2
Cryptococcus neoformans [11] = assay: Inhibition of melanin formation in Cryptococcus neoformans ATCC 24067 at =<0.5 times MIC after 10 days by plating assay; type: functional, organism-based
Summary of the method: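 Strain 24067 yeast grown on minimal-medium agar plates containing 1 mM L-dopa, with or without drug, 10 days at 30°C. Read-out was visual dark pigmentation of colonies and of surrounding agar from secreted laccase. Plates run in triplicate, experiment performed twice.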

SMILES	MIC (Cryptococcus neoformans [1]) [µg/mL]	Activity (Cryptococcus neoformans [4])	Activity (Cryptococcus neoformans [5]) [%]	Activity (Cryptococcus neoformans [10]) [%]	also measured
CCC(C)n1ncn(-c2ccc(N3CCN(c4ccc(OCC5COC(Cn6cncn6)(c6ccc(Cl)cc6Cl)O5)cc4)CC3)cc2)c1=O (stereo not drawn) [ITRACONAZOLE]	< 0.625	–	–	–	–
C[C@@H](c1ncncc1F)[C@](O)(Cn1cncn1)c1ccc(F)cc1F [VORICONAZOLE]	0.015 (≈ 0.0429 µM)	40%	94.5	82.1	Activity (Cryptococcus neoformans [2]): Active; Activity (Cryptococcus neoformans [3]): Active; Activity (Cryptococcus neoformans [6]): inactive; Activity [7]: Active; Activity [8]: Active; Activity [9]: Dose-dependent effect
OC(Cn1cncn1)(Cn1cncn1)c1ccc(F)cc1F [FLUCONAZOLE]	1 (≈ 3.27 µM)	inactive	17.3	2.7	–
C[C@@H]1[C@H](O)[C@@H](C)/C=C/C=C/C=C/C=C/C=C/C=C/C=C/[C@H](O[C@@H]2O[C@H](C)[C@@H](O)[C@H](N)[C@@H]2O)C[C@@H]2O[C@](O)(C[C@@H](O)C[C@@H](O)[C@H](O)CC[C@@H](O)C[C@@H](O)CC(=O)O[C@H]1C)C[C@H](O)[C@H]2C(=O)O [AMPHOTERICIN B]	0.125 (≈ 0.135 µM)	–	–	–	Activity (Cryptococcus neoformans [11]): inactive
CC[C@H](C)C[C@H](C)CCCCCCCCC(=O)N[C@H]1C[C@@H](O)[C@@H](NCCN)NC(=O)[C@@H]2[C@@H](O)CCN2C(=O)[C@H]([C@H](O)CCN)NC(=O)[C@H]([C@H](O)[C@@H](O)c2ccc(O)cc2)NC(=O)[C@@H]2C[C@@H](O)CN2C(=O)[C@H]([C@@H](C)O)NC1=O [CASPOFUNGIN]	8 (≈ 7.32 µM)	–	–	–	–
